Results published in ChEMBL document CHEMBL4196173, “Stabilized β-Hairpin Peptide Inhibits Insulin Degrading Enzyme” (J Med Chem, 2018).
Calls of active or inactive are those of the source. No cut-off for these calls is given here.

Legend:
Insulin-degrading enzyme [1] = biological target: T1, Insulin-degrading enzyme (Mus musculus, UniProt Q9JHR7); experiment: Inhibition of mouse His-tagged IDE (42 to 1019 residues) using fluorophore/quencher-tagged RPPGFSAFK(Dnp)-OH peptide as substrate preincubated for 10 mins followed by substrate addition measured over 5 mins by TR-FRET assay
T1 sequence (Q9JHR7 whole entry): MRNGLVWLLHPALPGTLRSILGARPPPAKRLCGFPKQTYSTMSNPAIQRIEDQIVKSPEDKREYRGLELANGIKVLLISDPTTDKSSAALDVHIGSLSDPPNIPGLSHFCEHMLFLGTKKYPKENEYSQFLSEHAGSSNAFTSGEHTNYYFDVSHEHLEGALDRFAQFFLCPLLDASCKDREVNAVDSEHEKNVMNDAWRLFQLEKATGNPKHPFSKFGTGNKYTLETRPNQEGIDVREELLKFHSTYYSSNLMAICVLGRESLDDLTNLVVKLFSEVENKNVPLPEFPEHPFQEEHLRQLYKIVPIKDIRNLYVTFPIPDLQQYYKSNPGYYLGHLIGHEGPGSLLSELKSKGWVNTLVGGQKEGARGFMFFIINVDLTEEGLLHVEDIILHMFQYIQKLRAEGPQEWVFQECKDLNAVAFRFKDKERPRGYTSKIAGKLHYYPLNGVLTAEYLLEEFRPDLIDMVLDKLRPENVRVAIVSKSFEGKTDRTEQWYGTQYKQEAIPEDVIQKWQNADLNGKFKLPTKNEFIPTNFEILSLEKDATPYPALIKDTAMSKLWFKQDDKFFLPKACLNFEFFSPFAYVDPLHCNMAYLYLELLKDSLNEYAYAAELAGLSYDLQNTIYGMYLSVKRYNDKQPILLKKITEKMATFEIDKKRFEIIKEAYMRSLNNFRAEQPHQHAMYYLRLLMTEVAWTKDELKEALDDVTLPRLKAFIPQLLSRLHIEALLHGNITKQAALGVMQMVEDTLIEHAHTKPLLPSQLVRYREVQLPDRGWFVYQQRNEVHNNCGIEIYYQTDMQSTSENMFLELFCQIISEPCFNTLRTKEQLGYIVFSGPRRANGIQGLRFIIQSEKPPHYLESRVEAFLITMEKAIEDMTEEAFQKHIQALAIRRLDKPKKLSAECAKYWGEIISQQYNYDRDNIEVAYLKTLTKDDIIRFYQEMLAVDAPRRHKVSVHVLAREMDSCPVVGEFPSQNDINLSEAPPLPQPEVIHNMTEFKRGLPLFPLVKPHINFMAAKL

Insulin-degrading enzyme [2] = biological target: Insulin-degrading enzyme (Homo sapiens, UniProt P14735, E111Q); experiment: Binding affinity to IDE E111Q mutant (unknown origin) using N-terminal FITC-labeled compound after 2 hrs in absence of light at 298 K by fluorescence polarization assay
Insulin-degrading enzyme (Homo sapiens, UniProt P14735, E111Q), sequence (P14735 whole entry E111Q): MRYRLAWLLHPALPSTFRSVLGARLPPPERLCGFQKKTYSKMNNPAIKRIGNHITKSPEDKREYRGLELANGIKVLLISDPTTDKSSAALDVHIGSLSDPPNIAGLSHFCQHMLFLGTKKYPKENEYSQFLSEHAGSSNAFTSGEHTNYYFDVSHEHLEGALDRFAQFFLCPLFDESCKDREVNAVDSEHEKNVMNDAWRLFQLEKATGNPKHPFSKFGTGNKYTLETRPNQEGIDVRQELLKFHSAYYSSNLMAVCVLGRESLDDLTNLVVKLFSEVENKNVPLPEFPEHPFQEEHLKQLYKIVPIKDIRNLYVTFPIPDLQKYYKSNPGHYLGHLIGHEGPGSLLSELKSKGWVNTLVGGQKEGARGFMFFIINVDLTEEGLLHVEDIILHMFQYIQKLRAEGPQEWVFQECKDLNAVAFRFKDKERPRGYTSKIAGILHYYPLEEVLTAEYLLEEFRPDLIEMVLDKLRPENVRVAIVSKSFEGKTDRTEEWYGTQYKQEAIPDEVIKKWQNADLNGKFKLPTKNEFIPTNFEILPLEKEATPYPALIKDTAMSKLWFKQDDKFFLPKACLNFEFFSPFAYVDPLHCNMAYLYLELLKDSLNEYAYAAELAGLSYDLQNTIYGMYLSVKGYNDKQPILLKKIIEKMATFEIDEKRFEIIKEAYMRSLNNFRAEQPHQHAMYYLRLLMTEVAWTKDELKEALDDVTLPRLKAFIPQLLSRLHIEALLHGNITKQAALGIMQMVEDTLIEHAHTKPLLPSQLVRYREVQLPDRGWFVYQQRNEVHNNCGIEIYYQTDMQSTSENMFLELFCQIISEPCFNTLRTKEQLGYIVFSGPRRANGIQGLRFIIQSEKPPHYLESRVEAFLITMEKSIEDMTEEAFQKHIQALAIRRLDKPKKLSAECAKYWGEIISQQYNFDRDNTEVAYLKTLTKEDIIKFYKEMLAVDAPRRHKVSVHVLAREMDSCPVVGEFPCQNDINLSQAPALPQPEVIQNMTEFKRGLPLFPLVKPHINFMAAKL
Outline: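 IDE-E111Q was titrated against 20 nM FITC-labelled peptide in 20 mM Tris-HCl pH 8.0, 50 mM NaCl, 1 mM TCEP and incubated 2 h at 277 K in the dark. Polarization was read at 298 K (ex 480, em 535 nm) and plotted against IDE concentration. Three independent experiments, each in duplicate.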

[3] = Selectivity ratio of IC50 for ECE-1 (unknown origin) to IC50 for mouse His-tagged IDE (42 to 1019 residues)
[4] = biological target: Insulin-degrading enzyme (Homo sapiens) (UniProt P14735); experiment: Inhibition of IDE (unknown origin) assessed as potentiation of insulin-induced AKT phosphorylation in rat skeletal muscle cells at 100 uM preincubated for 10 mins followed insulin addition measured by Western blot analysis; format: cell-based
Insulin-degrading enzyme (Homo sapiens), sequence (P14735 whole entry): as the sequence (P14735 whole entry E111Q) above, with Q111E counted along it
Outline: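 Rat skeletal muscle cells were treated with 100 nM IDE plus peptide, for 10 min or at time points up to 24 h with 100 μM. Insulin (10 nM) was then added for 10 min. RIPA lysates were run on 10% SDS-PAGE and blotted for pAKT and AKT with GAPDH as loading control. Densitometry on three regions, two-tailed t test.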

[5] = Selectivity ratio of IC50 for NEP (unknown origin) to IC50 for mouse His-tagged IDE (42 to 1019 residues)
[6] = Hemolytic activity against mouse RBC at 300 uM after 1 hr at 310 K; format: ADME, cell-based, Erythrocyte; settings: mouse red blood cells (erythrocytes), read-out: Activity
Outline: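 Fresh mouse red cells were washed six times and suspended at 1 × 10^8 cells/mL in PBS. Peptides at 2.3–300 μM were added for 1 h at 310 K. After centrifugation, hemoglobin in the supernatant was read at 576 nm. PBS served as 0% and 0.1% Triton X-100 as 100% lysis. Three independent experiments in duplicate.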

[7] = Metabolic stability in 25% mouse serum assessed as compound remaining at 250 uM up to 24 hrs by LC-MS analysis; format: ADME, cell-free
Outline: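 Peptide at a final 250 μM in 25% mouse serum was incubated at 310 K for 0–24 h. Samples were quenched in 12% TCA in H2O/CH3CN (1:1) and chilled at 277 K for 15 min. After centrifugation, the intact peptide in the supernatant was quantified by LC–MS. Three independent experiments.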

Mus musculus [8] = experiment: Toxicity in lean C57BL/6J mouse assessed as behavioral changes at 80 mg/kg, ip; format: organism-based; settings: in vivo
Outline: (§1)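 Male lean C57BL/6J mice (13–15 weeks) received 80 mg kg−1 i.p. or PBS vehicle (n = 6 each). Behaviour and body weight were monitored.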

Mus musculus [9] = experiment: Toxicity in lean C57BL/6J mouse assessed as body weight change at 80 mg/kg, ip after 3 days; format: organism-based; settings: in vivo, 72 h; outline: as §1
Mus musculus [10] = experiment: Effect on glucose levels in lean C57BL/6J mouse at 80 mg/kg, ip administered 30 min prior to glucose stimulation measured up to 120 min […]; format: ADME, organism-based; settings: in vivo
Mus musculus [11] = experiment: Hypoglycemic activity in lean C57BL/6J mouse at 80 mg/kg, ip administered 30 min prior to insulin injection measured up to 75 mins post insulin injection by ITT; format: functional, organism-based
Outline: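 Lean male mice were fasted 6 h, then given 80 mg kg−1 i.p. or PBS (n = 6) 30 min before subcutaneous insulin (0.25 U kg−1 in saline). Tail blood glucose was read at −30 to 75 min. Mean ± SEM, two-tailed t test, repeated three times.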

Mus musculus [12] = experiment: AUC (0 to 43 hrs) in lean C57BL/6J mouse at 100 mg/kg, ip by LC-MS analysis; format: ADME, organism-based; design: time < 43 hr, dose 100 mg/kg, route intraperitoneal; settings: in vivo
Outline: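 Male lean C57BL/6J mice, 13–15 weeks old, given one i.p. dose of 100 mg kg−1 (n = 5). Tail or eye-socket blood was taken from 20 min to 43 h and spun to plasma. 30 μL plasma was mixed with 100 μL 10% TCA in H2O/CH3CN (1:1) and chilled at 277 K for 15 min. After centrifugation the peptide left in the supernatant was quantified by LC–MS. Two independent experiments.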

[13] = Drug uptake in brain parenchyma of lean C57BL/6J mouse at 40 mg/kg, iv using cy5-labeled compound by two-photon microscopic analysis; settings: in vivo

IC50 (Insulin-degrading enzyme [1]): 22 nM | Kd (Insulin-degrading enzyme [2]): 22 nM | Ratio IC50 [3]: > 1000 | inhibition [4]: Active | Ratio IC50 [5]: > 1000 | Stability [7]: Unstable | AUC (Mus musculus [12]): 7600 µg·h/mL | Drug uptake [13]: Not Active
SMILES: CC(=O)N[C@@H](CCC(=O)O)C(=O)N[C@@H](Cc1c[nH]c2ccccc12)C(=O)N[C@@H](CCCNC(=N)N)C(=O)N[C@@H](Cc1ccccc1)C(=O)N[C@H]1CC(=O)NC[C@@H](C(=O)N[C@@H](CC(C)C)C(=O)N[C@@H](Cc2ccc(O)cc2)C(=O)N[C@@H](CC(C)C)C(=O)N[C@H](C(=O)N[C@@H](CS)C(=O)NCC(N)=O)C(C)C)NC(=O)[C@H](CCC(=O)O)NC(=O)[C@@H]2CCCN2C(=O)[C@H]2CCCN2C(=O)CNC1=O
hemolysis at 1 h, 300 µM [6]: < 10% | Activity (Mus musculus [8]): Non-Toxic | Activity (Mus musculus [9]): Non-Toxic | Activity (Mus musculus [10]): Non-Toxic | Activity (Mus musculus [11]): Active
